Laboratory results published in ChEMBL document CHEMBL4402513, “Bio-Inspired Dual-Selective BCL-2/c-MYC G-Quadruplex Binders: Design, Synthesis, and Anticancer Activity of Drug-like Imidazo[2,1-i]purine Derivatives” (J Med Chem, 2020).
Calls of active or inactive are those of the source. The calls are words filed in the database; no cut-off is given here.

Tests used:
Quadruplex DNA [1] = experiment: Binding affinity to synthetic BCL2 G4 quadruplex DNA assessed as change in chiral structure at 10 molar equiv to DNA measured after 10 mins by circular dichroism spectroscopic analysis; type: nucleic-acid assay
Procedure, shortened: (§1)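 CD spectra of annealed DNA in 20 mM KCl, 5 mM KH2PO4 (pH 7.0). G4 DNAs were at 10 µM and duplex at 15 µM. Ligand (10 mM DMSO stock) was added at 10 molar equivalents. Spectra were recorded 10 min after addition at 20 °C over 230–360 nm, averaged over three scans and baseline corrected.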

Quadruplex DNA [2] = experiment: Binding affinity to synthetic c-MYC G4 quadruplex DNA assessed as change in chiral structure at 10 molar equiv to DNA measured after 10 mins by circular dichroism spectroscopic analysis; type: nucleic-acid assay; procedure, shortened: as §1
Quadruplex DNA [3] = experiment: Binding affinity to synthetic c-KIT1 G4 quadruplex DNA assessed as change in chiral structure at 10 molar equiv to DNA measured after 10 mins by circular dichroism spectroscopic analysis; type: nucleic-acid assay; procedure, shortened: as §1
Quadruplex DNA [4] = experiment: Binding affinity to human telomeric 23 G4 quadruplex DNA assessed as change in chiral structure at 10 molar equiv to DNA measured after 10 mins by circular dichroism spectroscopic analysis; type: nucleic-acid assay; procedure, shortened: as §1
[5] = Binding affinity to synthetic 20-mer hairpin duplex DNA assessed as change in chiral structure at 10 molar equiv to DNA measured after 10 mins by circular dichroism spectroscopic analysis; procedure, shortened: as §1
Quadruplex DNA [6] = experiment: Binding affinity to synthetic BCL2 G4 quadruplex DNA assessed as change in melting temperature at 10 molar equiv to DNA measured after 10 mins by circular dichroism melting analysis; type: nucleic-acid assay
Procedure, shortened: (§2)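 CD melting of folded DNA (G4 10 µM, duplex 15 µM) in 20 mM KCl, 5 mM KH2PO4 (pH 7.0), without and with 10 molar equivalents of ligand. Tm was taken from curve fitting, and ΔTm = Tm(DNA+ligand) − Tm(DNA). Runs were done in triplicate and averaged.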

Quadruplex DNA [7] = experiment: Binding affinity to synthetic c-MYC G4 quadruplex DNA assessed as change in melting temperature at 10 molar equiv to DNA measured after 10 mins by circular dichroism melting analysis; type: nucleic-acid assay; procedure, shortened: as §2
Quadruplex DNA [8] = experiment: Binding affinity to synthetic c-KIT1 G4 quadruplex DNA assessed as change in melting temperature at 10 molar equiv to DNA measured after 10 mins by circular dichroism melting analysis; type: nucleic-acid assay; procedure, shortened: as §2
Quadruplex DNA [9] = experiment: Binding affinity to human telomeric 23 G4 quadruplex DNA assessed as change in melting temperature at 10 molar equiv to DNA measured after 10 mins by circular dichroism melting analysis; type: nucleic-acid assay; procedure, shortened: as §2
[10] = Binding affinity to synthetic 20-mer hairpin duplex DNA assessed as change in melting temperature at 10 molar equiv to DNA measured after 10 mins by circular dichroism melting analysis; procedure, shortened: as §2
Jurkat [11] = experiment: Induction of apoptosis in human Jurkat cells assessed as viable cells at 25 uM measured after 48 hrs by Annexin V-FITC/propidium iodide staining based flow cytometry (reference value: 97%); type: functional; conditions: read-out: Activity
Jurkat [12] = experiment: Induction of apoptosis in human Jurkat cells assessed as early apoptotic cells at 25 uM measured after 48 hrs by Annexin V-FITC/propidium iodide staining based flow cytometry (reference value: 0.3%); type: functional
Jurkat [13] = experiment: Induction of apoptosis in human Jurkat cells assessed as late apoptotic cells at 25 uM measured after 48 hrs by Annexin V-FITC/propidium iodide staining based flow cytometry (reference value: 1.4%); type: functional
Jurkat [14] = experiment: Down regulation of c-MYC mRNA expression in human Jurkat cells at 25 uM measured after 24 hrs by RT-qPCR analysis relative to control; type: functional
Procedure, shortened: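 Jurkat cells were treated 24 h at 25 µM, and total RNA was extracted with TRI Reagent. 0.5 µg RNA was reverse transcribed with MMLV RT and random primers (22 °C 10 min, 42 °C 60 min). SYBR qPCR ran 40 cycles (95/59/72 °C) in duplicate with GAPDH as reference. Relative expression was calculated by the […] method from at least three independent experiments.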

Jurkat [15] = experiment: Down regulation of c-MYC expression in human Jurkat cells at 25 uM measured after 24 hrs by Western blot analysis relative to control; type: functional
Procedure, shortened: (§3)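 Jurkat cells treated 24 h at 25 µM were lysed in 50 mM Hepes pH 7.4, 50 mM NaCl, 1% Triton with protease inhibitors. Protein was quantified by Bradford and run on 10% SDS-PAGE to nitrocellulose. Blots were probed with anti-Bcl-2, anti-c-Myc and anti-β-actin and detected by ECL. Densitometry was normalised to β-actin and expressed as % of control; three independent experiments.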

Jurkat [16] = experiment: Down regulation of BCL2 expression in human Jurkat cells at 25 uM measured after 24 hrs by Western blot analysis relative to control; type: functional; procedure, shortened: as §3
Jurkat [17] = experiment: Cytotoxicity against human Jurkat cells assessed as reduction in cell viability at 50 uM measured after 48 hrs by combined MTT and trypan blue staining based cell counting assay; type: functional
Procedure, shortened: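 Cells were seeded at 10^4/well (HDF 10^3), grown 24 h, then treated 48 h at 5–100 µM in 0.5% v/v DMSO. Read-outs were MTT (1 h, 37 °C, absorbance 550 nm; Jurkat handled by centrifugation) combined with trypan blue live/dead counting into a survival index versus untreated cells. IC50 came from nonlinear regression, n = 6 per experiment ×3 (n = 18), mean ± SEM.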

| Compound | ΔTm (Quadruplex DNA [6]) [°C] | ΔTm (Quadruplex DNA [7]) [°C] | ΔTm (Quadruplex DNA [8]) [°C] | ΔTm (Quadruplex DNA [9]) [°C] | ΔTm [10] [°C] | also measured |
| --- | --- | --- | --- | --- | --- | --- |
| CN(C)c1ccc(-c2nc3ccn(CCN4CCOCC4)c(=O)n3c2NC(C)(C)C)cc1 |  |  |  |  |  | Activity (Quadruplex DNA [1]): inactive; Activity (Quadruplex DNA [2]): inactive; Activity (Quadruplex DNA [3]): inactive; Activity (Quadruplex DNA [4]): inactive; Activity [5]: inactive; deltaTm (Quadruplex DNA [6]): inactive; deltaTm (Quadruplex DNA [7]): inactive; deltaTm (Quadruplex DNA [8]): inactive; deltaTm (Quadruplex DNA [9]): inactive; deltaTm [10]: inactive |
| CC(C)(C)Nc1c(-c2ccccc2F)nc2c3ncn(CCN4CCCC4)c3ncn12 | 5 | 5.8 | 2.1 | 1.1 | 0.3 |  |
| CC(C)(C)Nc1c(-c2ccc(Cl)cc2)nc2c3ncn(CCN4CCOCC4)c3ncn12 | 2.1 | 1.6 | 1.1 | 0.3 | -0.5 |  |
| CN(C)CCCn1cnc2c1ncn1c(NC(C)(C)C)c(-c3ccc(N4CCOCC4)cc3)nc21 | 10.1 | 9.5 | 5.1 | 3.8 | 9.7 |  |
| CN(C)c1ccc(-c2nc3c4ncn(CCCN)c4ncn3c2NC(C)(C)C)cc1 | 1.7 | 1.1 | 1.4 | -0.1 | 0.5 |  |
| CN(C)c1ccc(-c2nc3c4ncn(CCN5CCOCC5)c4ncn3c2NC(C)(C)C)cc1 | 9.2 | 7.2 | 5.2 | 2.4 | 1.9 | Activity (Quadruplex DNA [1]): inactive; Activity (Quadruplex DNA [2]): inactive; Activity (Quadruplex DNA [3]): inactive; Activity (Quadruplex DNA [4]): inactive; Activity [5]: inactive |
| CC(C)(C)Nc1c(-c2ccc(N3CCOCC3)cc2)nc2c3ncn(CCN4CCOCC4)c3ncn12 | 4.9 | 2.1 | 1.9 | 1 | 1.5 | viability at 25 µM (Jurkat [11]): 79%; Activity (Jurkat [12]): 8%; Activity (Jurkat [13]): 9%; Activity (Jurkat [14]): 27%; Activity (Jurkat [15]): Active; Activity (Jurkat [16]): Active; Activity (Jurkat [17]): Active |
| CN(C)CCCn1cnc2c1ncn1c(NC(C)(C)C)c(-c3ccc(N(C)C)cc3)nc21 | 16.9 | > 25 | 11.9 | 7.2 |  |  |
| CN(C)CCCOc1ccccc1-c1nc2c3ncn(CCCN(C)C)c3ncn2c1NC(C)(C)C | 7.8 | > 25 | 4.5 | 5.7 | 3.5 |  |
